Reference: paper PMC11393732 (RSC Medicinal Chemistry, 2024)

Legend:
[1] = molecular target: T1, KDM3A (Homo sapiens, UniProt Q9Y4C1); test: Western blot KDM3A degradation in SW480 cells; format: cell-based; settings: SW480 cells, 16 hours
T1 sequence (Q9Y4C1 1-1321): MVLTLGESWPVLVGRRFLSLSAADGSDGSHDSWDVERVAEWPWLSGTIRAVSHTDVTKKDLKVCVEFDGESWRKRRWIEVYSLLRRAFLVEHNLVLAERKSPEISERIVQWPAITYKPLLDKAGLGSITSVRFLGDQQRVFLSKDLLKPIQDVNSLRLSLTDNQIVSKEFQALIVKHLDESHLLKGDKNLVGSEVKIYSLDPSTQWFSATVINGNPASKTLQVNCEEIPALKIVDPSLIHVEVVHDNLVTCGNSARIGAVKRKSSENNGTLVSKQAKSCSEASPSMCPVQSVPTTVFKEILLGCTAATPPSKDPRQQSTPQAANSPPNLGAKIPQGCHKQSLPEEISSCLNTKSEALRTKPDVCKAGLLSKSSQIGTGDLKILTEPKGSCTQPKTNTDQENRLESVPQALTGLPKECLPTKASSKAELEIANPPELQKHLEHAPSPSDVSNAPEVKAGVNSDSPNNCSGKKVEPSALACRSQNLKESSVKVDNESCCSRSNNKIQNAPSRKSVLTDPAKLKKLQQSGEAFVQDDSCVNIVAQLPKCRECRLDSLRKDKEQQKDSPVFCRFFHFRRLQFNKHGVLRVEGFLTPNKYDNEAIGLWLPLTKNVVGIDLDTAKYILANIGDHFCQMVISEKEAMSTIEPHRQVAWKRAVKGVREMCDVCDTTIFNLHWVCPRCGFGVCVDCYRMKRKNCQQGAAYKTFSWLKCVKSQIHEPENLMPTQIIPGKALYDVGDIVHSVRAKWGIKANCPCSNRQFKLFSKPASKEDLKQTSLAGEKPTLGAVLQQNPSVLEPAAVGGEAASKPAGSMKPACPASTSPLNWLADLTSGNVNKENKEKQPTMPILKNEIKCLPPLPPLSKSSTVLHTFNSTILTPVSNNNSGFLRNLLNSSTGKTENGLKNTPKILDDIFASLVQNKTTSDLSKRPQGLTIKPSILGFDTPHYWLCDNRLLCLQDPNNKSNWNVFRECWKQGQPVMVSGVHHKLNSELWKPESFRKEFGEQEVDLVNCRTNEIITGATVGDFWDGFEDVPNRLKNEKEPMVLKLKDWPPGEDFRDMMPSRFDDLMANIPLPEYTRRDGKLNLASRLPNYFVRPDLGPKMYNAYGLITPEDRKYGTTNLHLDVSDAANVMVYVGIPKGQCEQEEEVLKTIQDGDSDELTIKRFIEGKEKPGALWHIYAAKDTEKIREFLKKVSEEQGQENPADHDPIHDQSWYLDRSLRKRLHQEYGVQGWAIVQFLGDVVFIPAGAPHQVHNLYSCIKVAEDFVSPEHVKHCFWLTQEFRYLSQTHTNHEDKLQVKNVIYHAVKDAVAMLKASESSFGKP
Procedure, shortened: (§1)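 SW480 cells exposed to test compound for 16 h, then total lysates protein-normalised and run on SDS-PAGE. Semi-dry transfer to PVDF, 1 h block in 5% milk. Primary antibody overnight at 4 °C in 1% milk, secondary 1 h at RT, TBST washes, α-tubulin as loading control. Rescue arms co-treated with MLN4924 (1 μM) or pomalidomide (100 μM). Test compound at 0.1 μM for the KDM3A blot and 1 μM for the KDM3B blot.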

[2] = molecular target: KDM3B (Homo sapiens, UniProt Q7LBC6); test: Western blot KDM3B degradation in SW480 cells; format: cell-based; settings: SW480 cells, 16 hours
Chain of KDM3B (Q7LBC6 whole entry): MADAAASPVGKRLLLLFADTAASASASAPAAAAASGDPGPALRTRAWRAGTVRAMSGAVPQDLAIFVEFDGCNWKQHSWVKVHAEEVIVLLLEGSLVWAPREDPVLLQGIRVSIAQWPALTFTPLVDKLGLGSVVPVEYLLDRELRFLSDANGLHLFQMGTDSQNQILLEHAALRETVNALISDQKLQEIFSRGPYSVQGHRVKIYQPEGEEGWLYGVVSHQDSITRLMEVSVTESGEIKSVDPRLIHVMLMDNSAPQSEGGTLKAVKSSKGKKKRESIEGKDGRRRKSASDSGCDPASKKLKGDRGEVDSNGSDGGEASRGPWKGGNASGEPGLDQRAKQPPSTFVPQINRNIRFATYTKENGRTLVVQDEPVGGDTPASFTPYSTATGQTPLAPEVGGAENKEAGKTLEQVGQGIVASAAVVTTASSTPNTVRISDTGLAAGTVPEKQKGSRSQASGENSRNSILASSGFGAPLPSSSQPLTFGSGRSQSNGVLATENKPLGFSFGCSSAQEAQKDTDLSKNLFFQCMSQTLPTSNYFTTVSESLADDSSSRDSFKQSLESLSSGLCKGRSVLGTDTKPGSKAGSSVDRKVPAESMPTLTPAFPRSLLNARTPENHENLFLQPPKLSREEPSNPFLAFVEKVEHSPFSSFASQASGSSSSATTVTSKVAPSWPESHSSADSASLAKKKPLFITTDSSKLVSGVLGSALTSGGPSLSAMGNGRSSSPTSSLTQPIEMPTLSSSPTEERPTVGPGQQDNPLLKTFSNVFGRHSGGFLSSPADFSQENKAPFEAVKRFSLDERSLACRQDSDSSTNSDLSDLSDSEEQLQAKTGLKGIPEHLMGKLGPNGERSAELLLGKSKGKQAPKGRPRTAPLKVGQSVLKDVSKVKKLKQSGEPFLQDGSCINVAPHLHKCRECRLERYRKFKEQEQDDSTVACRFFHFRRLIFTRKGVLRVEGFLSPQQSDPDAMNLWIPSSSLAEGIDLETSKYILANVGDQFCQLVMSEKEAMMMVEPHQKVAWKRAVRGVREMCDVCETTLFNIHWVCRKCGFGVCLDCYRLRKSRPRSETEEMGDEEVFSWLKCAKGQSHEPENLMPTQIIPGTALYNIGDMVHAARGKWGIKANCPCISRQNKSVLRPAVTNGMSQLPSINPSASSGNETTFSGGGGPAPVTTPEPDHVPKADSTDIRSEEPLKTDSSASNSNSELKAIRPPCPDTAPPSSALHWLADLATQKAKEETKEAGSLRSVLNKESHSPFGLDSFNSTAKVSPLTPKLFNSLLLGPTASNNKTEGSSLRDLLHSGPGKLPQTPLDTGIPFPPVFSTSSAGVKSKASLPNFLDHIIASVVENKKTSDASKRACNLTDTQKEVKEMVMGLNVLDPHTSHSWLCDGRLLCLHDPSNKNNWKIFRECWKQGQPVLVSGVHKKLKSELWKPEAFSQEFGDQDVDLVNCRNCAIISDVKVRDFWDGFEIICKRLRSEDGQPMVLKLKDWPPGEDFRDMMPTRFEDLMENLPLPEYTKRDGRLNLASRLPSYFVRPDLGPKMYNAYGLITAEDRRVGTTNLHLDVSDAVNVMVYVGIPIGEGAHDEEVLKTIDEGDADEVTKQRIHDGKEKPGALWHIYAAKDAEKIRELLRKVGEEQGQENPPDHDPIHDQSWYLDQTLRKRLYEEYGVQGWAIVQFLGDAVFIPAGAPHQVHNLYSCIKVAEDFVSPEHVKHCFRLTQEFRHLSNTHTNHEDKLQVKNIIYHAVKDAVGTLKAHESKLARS
Procedure, shortened: as §1

[3] = Hepatic metabolism S9 fraction incubation, human; settings: 0.1 μM, plus glutathione, UDPGA, PAPS, 37 °C
[4] = system: 293T cells expressing a TCF-responsive luciferase reporter (293T-TCF-Luc); test: Wnt luciferase reporter assay; format: cell-based; settings: Homo sapiens, HEK-293T, 16 h, read-out: IC50 (293T-TCF-Luc)
Procedure, shortened: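 293T cells stably transduced with a lentiviral TCF/LEF–luciferase reporter and selected in puromycin ([…], 4 days). Seeded at 100 000 cells/well and dosed with test compound on attachment. Wnt signalling stimulated with 20 mM LiCl 4 h later. Lysates taken at 16 h; Bright-Glo luminescence normalised to total protein.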

[5] = system: ALDH^high-HCP-1 CSCs; test: Tumor sphere formation assay HCP-1; format: cell-based, human; settings: 2 weeks
Procedure, shortened: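 Trypsinised cells passed through a 40 μm strainer and stained with ALDEFLUOR. ALDHHigh cells sorted by FACS, with DEAB-treated cells as gating control. Plated at 1000 cells/well on ultra-low attachment in serum-free MEBM containing 2% B27, 20 ng mL−1 EGF, 10 ng mL−1 FGF, 1 ng mL−1 hydrocortisone, 5 μg mL−1 insulin and 100 μM β-mercaptoethanol. Dosed 1 h after plating; medium renewed at 1 week. Spheres >40 μm counted at 2 weeks for ED50.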

[6] = system: CSC growth; settings: most cell-based assays ref 16,17; cited from earlier work
[7] = Hepatic metabolism S9 fraction incubation, rat; settings: 0.1 μM, plus glutathione, UDPGA, PAPS, 37 °C
[8] = system: KDM4 family proteins (KDM4A, KDM4B and KDM4C); test: Western blot KDM4 family proteins in SW480 cells; format: cell-based, human
Procedure, shortened: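 Lysates from compound-treated SW480 cells normalised for total protein and resolved by SDS-PAGE. Semi-dry transfer to PVDF, 1 h block in 5% milk. Overnight incubation at 4 °C with anti-KDM4A, -KDM4B or -KDM4C antibody in 1% milk, secondary 1 h at RT, TBST washes, α-tubulin as loading control.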

[9] = system: CRL-1790 cells; test: CCK-8 based toxicity assay; format: cell-based, human
Procedure, shortened: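 Non-malignant human colon epithelial CRL-1790 cells grown in EMEM with 10% FBS and 1% pen–strep at 37 °C and 5% CO2. Seeded at 3 × 10^3 cells/well in 96-well plates, then exposed to test compound. Viability read by CCK-8 at 48 h as OD 450 nm. TD50 derived from the dose–response.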

[10] = system: Wnt target genes in SW480 cells; test: RT-qPCR of Wnt target gene expression in SW480; format: cell-based, human
Procedure, shortened: (§2)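 Cells in 6-well plates exposed to test compound for 16 h. Total RNA extracted; 1 μg reverse-transcribed with M-MuLV and random hexamers. SYBR Green qPCR for the named genes, quantified by 2ΔΔct against tubulin. Mean ± SD; unpaired two-tailed Student's t-test.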

[11] = system: Wnt target genes in HCP-1 cells; test: RT-qPCR of Wnt target gene expression in HCP-1; format: cell-based, human
Procedure, shortened: as §2

[12] = system: SW480 cells; test: Clonogenic assay SW480; format: cell-based, human; settings: SW480, 2 weeks
Procedure, shortened: (§3)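 Cells kept in DMEM with 10% FBS and 1% pen–strep, seeded at 500 cells/well and dosed with test compound once attached. Medium refreshed every 3 days for 2 weeks. Colonies stained with 0.5% crystal violet and photographed. ED50 obtained by image analysis.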

[13] = system: HCP-1 cells; test: Clonogenic assay HCP-1; format: cell-based, human; settings: HCP-1, 2 weeks
Procedure, shortened: as §3

With O=C1CCC(N2C(=O)c3cccc(NCCOCCOCCOCCOCCOCCNC(=O)c4ccc(O)c5ncccc45)c3C2=O)C(=O)N1 (stereo not drawn) [Compound 5, N-(17-((2-(2,6-Dioxopiperidin-3-yl)-1,3-dioxoisoindolin-4-yl)amino)-3,6,9,12,15-pentaoxaheptadecyl)-8-hydroxyquinoline-5-carboxamide] the “KDM3A degradation (western blot)” value [1] was “little effect in degrading KDM3A and KDM3B” and the “KDM3B degradation (western blot)” value [2] was “little effect in degrading KDM3A and KDM3B”.
Work on CC(C)NCC(O)COc1cccc2ccccc12 (stereo not drawn) [Propranolol, reference compound] yielded a half-life at 0.1 μM ([3]; human, s9, t 1/2 Human (liver, S9)) greater than 2 h.
For O=C1CCC(N2C(=O)c3cccc(NCCOCCOCCOCCNC(=O)c4ccc(O)c5ncccc45)c3C2=O)C(=O)N1 (stereo not drawn) [Compound 3, N-(2-(2-(2-(2-((2-(2,6-Dioxopiperidin-3-yl)-1,3-dioxoisoindolin-4-yl)amino)ethoxy)ethoxy)ethoxy)ethyl)-8-hydroxyquinoline-5-carboxamide], the “KDM3A degradation (western blot)” value [1] was “little effect in degrading KDM3A and KDM3B” and the “KDM3B degradation (western blot)” value [2] was “little effect in degrading KDM3A and KDM3B”.
For O=C(O)c1ccc(O)c2ncccc12 [IOX1, 8-Hydroxyquinoline-5-carboxylic acid, reference compound], the IC50 [4] was 48.6 µM, the “KDM3A degradation (western blot)” value [1] was “did not induce KDM3A and KDM3B degradation” and the “KDM3B degradation (western blot)” value [2] was “did not induce KDM3A and KDM3B degradation”. The “ED50 HCP-1 (tumor sphere formation)” value [5] was 10.1 µM and the “effective concentrations for suppressing CSC growth” value [6] was 20 to 50 µM.
In the case of O=C(O)Cc1ccccc1Nc1c(Cl)cccc1Cl [Diclofenac, reference compound], the “CLint Rat (liver, S9)” value [7] is reported as 6.8 µL/min/mg and the “CLint Human (liver, S9)” value [3] is reported as 37.5 µL/min/mg.
In the case of O=C1CCC(N2C(=O)c3cccc(NCCOCCOCCOCCOCCOCCOCCNC(=O)c4ccc(O)c5ncccc45)c3C2=O)C(=O)N1 (stereo not drawn) [Compound 6, N-(20-((2-(2,6-Dioxopiperidin-3-yl)-1,3-dioxoisoindolin-4-yl)amino)-3,6,9,12,15,18-hexaoxaicosyl)-8-hydroxyquinoline-5-carboxamide], the “KDM3A degradation (western blot)” value [1] is reported as “limited ability to degrade KDM3A and KDM3B”, the “KDM3B degradation (western blot)” value [2] is reported as “limited ability to degrade KDM3A and KDM3B” and the “effect on KDM4 family proteins” value [8] is reported as “not dramatically affected”. The “cell growth of CRL-1790” value ([9]; 60 μM, two-day treatment) was “not dramatically affected”, the “TD50 CRL-1790” value ([9]; CCK8 assay, 48 h post drug treatment) was 400.3 µM and the “suppression of Wnt target gene expression (AXIN2, DKK1, CCND1)” value ([10]; SW480, 50 μM, 16-hour treatment, in most cases) was no less than 50%. For the same molecule, the “expression of colorectal CSC signature genes (ASCL2, RNF43, ZNRF3, LGR5)” value ([10]; SW480, 16 hours) was “strongly inhibited”, the “suppression of Wnt target gene expression (AXIN2, DKK1, CCND1)” value ([11]; HCP-1, 50 μM, 16-hour treatment, in most cases) was no less than 50% and the “expression of colorectal CSC signature genes (ASCL2, RNF43, ZNRF3, LGR5)” value ([11]; HCP-1, 16 hours) was “strongly inhibited”. The colony formation [12] was “potently inhibited the colony formation”, the colony formation [13] was “potently inhibited the colony formation” and the “ED50 HCP-1 (tumor sphere formation)” value [5] was 0.51 µM.
